Source: ChEMBL document CHEMBL1781874, “Cytotoxic triterpenoids from the stems of Microtropis japonica” (J Nat Prod, 2009)
Values after ≈ are worked out from the molar mass of the structure shown. Active and inactive are the calls of the source. No cut-off for these calls is given here.

Experiments:
HL-60 [1] = experiment: Cytotoxicity against human HL60 cells after 24 hrs by MTT assay; type: functional, cell-based; details: HL-60, 24 h
Summary of the method: (§1)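 MTT viability read-out on human cancer cell lines (Ca9-22 gingival, HL60 leukemia, HepG2 hepatoma), run to a previously published protocol.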

HepG2 = experiment: Cytotoxicity against human HepG2 cells after 24 hrs by MTT assay; type: functional, cell-based; details: HepG2, 24 h; summary of the method: as §1
[2] = molecular target: Histone deacetylase 4 (Homo sapiens) (UniProt P56524); experiment: Inhibition of HDAC4 in human HL60 cells at 5 to 20 ug/ml after 24 hrs by Western blotting analysis; type: cell-based; details: HL-60
Summary of the method: (§2)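 Cells lysed for 30 min in RIPA buffer (PBS, 1% NP-40, 0.5% deoxycholate, 0.1% SDS, 1 mM orthovanadate, 100 μg/mL PMSF, 30 μg/mL aprotinin), then spun at 20000g for 30 min. Supernatant protein quantified by Bio-Rad assay. Equal protein run on 7.5, 10 or 12% SDS-PAGE, transferred to PVDF, blocked 1 h in 5% nonfat milk in TBST.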

[3] = molecular target: Histone deacetylase 1 (Homo sapiens) (UniProt Q13547); experiment: Inhibition of HDAC1 in human HL60 cells at 5 to 20 ug/ml after 24 hrs by Western blotting analysis; type: cell-based; details: HL-60; summary of the method: as §2
[4] = molecular target: Histone deacetylase (Homo sapiens) (UniProt Q13547+O15379+Q9UBN7+Q92769+Q9UQL6+Q8WUI4+Q9BY41+Q96DB2+P56524+Q9UKV0+Q969S8); details: HL-60, at 20 µg/mL
HL-60 [5] = experiment: Induction of apoptosis in human HL60 cells assessed as PARP cleavage by Western blotting analysis; type: functional, cell-based; summary of the method: as §2
[6] = molecular target: Histone deacetylase 5 (Homo sapiens) (UniProt Q9UQL6); experiment: Inhibition of HDAC5 in human HL60 cells at 5 to 20 ug/ml after 24 hrs by Western blotting analysis; type: cell-based; details: HL-60; summary of the method: as §2
HL-60 [7] = experiment: Effect on Bcl2 expression in human HL60 cells by Western blotting analysis; type: functional, cell-based; summary of the method: as §2
HL-60 [8] = experiment: Induction of apoptosis in human HL60 cells assessed as increase in Bax expression by Western blotting analysis; type: functional, cell-based; summary of the method: as §2
[9] = molecular target: Histone deacetylase 3 (Homo sapiens) (UniProt O15379); experiment: Inhibition of HDAC3 in human HL60 cells at 5 to 20 ug/ml after 24 hrs by Western blotting analysis; type: cell-based; details: HL-60; summary of the method: as §2
[10] = molecular target: T1, Protein deacetylase HDAC6 (Homo sapiens) (UniProt Q9UBN7); experiment: Inhibition of HDAC6 in human HL60 cells at 5 to 20 ug/ml after 24 hrs by Western blotting analysis; type: cell-based; details: HL-60; summary of the method: as §2
T1 sequence (whole entry): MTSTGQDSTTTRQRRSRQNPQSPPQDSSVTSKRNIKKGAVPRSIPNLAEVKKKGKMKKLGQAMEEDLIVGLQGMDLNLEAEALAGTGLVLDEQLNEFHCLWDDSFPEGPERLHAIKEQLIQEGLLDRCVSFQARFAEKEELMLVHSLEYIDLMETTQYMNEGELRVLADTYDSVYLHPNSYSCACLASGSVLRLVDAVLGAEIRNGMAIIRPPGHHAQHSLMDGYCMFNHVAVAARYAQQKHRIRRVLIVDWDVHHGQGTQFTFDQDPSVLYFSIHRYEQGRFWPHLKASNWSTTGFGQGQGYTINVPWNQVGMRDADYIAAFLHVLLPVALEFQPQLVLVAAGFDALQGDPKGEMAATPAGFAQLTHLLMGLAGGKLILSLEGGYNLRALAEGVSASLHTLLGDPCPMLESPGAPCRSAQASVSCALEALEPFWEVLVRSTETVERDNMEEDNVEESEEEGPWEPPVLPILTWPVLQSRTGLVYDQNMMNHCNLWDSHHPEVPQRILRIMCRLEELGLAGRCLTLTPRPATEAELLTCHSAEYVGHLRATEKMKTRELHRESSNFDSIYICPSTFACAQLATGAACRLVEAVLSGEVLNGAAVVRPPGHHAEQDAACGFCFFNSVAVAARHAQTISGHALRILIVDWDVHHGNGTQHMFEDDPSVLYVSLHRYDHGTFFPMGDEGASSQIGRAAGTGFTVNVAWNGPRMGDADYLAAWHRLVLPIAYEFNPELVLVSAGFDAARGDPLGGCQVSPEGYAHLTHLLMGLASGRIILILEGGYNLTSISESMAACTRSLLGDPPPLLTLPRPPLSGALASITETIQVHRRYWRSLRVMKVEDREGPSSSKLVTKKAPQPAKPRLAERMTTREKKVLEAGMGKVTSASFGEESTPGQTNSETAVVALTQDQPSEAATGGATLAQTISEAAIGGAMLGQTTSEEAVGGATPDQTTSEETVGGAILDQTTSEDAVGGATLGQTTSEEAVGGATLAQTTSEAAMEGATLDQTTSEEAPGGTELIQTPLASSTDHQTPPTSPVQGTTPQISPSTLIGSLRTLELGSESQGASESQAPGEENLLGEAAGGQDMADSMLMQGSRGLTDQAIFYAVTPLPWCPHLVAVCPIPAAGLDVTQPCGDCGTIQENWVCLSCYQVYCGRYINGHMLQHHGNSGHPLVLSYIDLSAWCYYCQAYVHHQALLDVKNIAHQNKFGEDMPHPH

Ca9-22 = experiment: Cytotoxicity against human Ca9-22 cells after 24 hrs by MTT assay; type: functional, cell-based; details: Ca9-22, 24 h; summary of the method: as §1

Histone deacetylase 4 (Homo sapiens), sequence (P56524 whole entry): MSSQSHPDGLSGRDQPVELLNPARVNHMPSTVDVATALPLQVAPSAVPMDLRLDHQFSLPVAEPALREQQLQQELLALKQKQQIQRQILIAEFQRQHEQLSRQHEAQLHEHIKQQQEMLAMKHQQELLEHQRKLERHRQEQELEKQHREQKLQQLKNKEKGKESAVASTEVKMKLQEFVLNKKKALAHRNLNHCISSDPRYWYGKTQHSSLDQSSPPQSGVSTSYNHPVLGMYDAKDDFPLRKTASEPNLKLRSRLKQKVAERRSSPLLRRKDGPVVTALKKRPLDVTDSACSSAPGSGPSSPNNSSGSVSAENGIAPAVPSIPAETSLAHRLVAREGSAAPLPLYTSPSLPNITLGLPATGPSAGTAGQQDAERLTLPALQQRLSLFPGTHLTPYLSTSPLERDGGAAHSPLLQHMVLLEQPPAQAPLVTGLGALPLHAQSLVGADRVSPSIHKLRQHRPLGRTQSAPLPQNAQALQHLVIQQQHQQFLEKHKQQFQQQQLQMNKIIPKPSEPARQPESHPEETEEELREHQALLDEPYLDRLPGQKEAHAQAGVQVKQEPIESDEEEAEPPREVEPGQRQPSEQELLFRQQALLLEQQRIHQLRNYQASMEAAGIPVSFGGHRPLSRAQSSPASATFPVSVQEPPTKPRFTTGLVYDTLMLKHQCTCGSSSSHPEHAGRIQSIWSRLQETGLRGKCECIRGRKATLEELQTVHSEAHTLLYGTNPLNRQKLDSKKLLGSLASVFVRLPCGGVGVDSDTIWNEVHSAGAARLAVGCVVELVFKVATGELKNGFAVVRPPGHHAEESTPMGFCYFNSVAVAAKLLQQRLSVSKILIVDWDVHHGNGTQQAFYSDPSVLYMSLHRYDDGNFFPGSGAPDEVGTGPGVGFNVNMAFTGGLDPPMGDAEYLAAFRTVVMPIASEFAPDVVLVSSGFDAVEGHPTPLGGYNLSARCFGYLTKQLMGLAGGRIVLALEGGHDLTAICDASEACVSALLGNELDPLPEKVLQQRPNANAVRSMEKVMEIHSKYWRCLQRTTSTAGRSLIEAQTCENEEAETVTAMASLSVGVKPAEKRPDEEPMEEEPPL
Histone deacetylase 1 (Homo sapiens), sequence (Q13547 whole entry): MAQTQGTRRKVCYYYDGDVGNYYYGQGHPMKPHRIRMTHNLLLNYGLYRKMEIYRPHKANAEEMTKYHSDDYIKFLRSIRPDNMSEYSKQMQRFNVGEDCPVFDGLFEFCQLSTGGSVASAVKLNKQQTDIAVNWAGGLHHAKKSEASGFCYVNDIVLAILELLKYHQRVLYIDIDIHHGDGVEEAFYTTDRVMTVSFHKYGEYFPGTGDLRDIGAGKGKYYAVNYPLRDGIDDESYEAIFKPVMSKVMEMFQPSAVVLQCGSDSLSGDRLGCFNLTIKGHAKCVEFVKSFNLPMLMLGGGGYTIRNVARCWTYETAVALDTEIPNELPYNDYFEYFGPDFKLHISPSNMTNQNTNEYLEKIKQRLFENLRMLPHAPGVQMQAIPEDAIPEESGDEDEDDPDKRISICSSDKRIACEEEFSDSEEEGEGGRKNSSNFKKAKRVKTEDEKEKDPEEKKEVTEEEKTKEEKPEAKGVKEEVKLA
Histone deacetylase 5 (Homo sapiens), sequence (Q9UQL6 whole entry): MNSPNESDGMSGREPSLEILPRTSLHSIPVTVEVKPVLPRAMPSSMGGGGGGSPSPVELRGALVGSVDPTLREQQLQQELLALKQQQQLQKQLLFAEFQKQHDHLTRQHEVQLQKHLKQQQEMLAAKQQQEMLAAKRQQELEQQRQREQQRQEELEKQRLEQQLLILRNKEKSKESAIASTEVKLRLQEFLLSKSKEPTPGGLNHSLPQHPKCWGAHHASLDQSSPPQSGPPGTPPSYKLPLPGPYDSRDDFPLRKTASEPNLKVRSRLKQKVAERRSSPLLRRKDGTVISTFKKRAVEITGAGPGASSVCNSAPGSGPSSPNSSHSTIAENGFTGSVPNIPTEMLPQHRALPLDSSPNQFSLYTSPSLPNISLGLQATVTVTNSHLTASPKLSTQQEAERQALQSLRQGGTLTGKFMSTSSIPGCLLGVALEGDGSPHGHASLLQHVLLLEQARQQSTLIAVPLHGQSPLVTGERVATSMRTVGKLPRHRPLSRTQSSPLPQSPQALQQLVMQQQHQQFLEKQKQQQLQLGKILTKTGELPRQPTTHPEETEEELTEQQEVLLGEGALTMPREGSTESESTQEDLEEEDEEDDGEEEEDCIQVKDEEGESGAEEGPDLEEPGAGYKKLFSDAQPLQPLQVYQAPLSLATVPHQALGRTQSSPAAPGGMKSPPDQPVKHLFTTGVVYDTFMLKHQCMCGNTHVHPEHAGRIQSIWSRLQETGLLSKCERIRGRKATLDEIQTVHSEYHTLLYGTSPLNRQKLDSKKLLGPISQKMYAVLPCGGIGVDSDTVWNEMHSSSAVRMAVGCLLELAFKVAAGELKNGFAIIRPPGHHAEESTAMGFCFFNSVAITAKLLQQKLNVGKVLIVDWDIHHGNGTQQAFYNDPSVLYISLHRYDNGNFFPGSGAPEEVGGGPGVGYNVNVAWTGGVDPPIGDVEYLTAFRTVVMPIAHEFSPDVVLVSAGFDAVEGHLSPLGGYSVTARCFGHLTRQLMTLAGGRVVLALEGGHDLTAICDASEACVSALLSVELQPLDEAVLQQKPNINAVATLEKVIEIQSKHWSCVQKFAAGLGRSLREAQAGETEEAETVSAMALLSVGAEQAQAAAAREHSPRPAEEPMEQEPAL
Histone deacetylase 3 (Homo sapiens), sequence (O15379 whole entry): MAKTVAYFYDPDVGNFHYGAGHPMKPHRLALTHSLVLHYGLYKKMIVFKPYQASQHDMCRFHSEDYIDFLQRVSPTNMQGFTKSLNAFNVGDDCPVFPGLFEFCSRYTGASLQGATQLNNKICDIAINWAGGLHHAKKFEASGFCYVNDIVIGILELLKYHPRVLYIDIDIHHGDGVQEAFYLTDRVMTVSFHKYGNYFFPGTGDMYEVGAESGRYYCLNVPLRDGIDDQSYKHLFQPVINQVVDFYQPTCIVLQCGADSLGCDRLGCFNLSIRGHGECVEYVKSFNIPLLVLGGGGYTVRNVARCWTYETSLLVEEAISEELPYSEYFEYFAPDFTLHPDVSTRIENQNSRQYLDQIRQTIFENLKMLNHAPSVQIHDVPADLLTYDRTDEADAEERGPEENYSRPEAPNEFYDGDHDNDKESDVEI

CO[C@@H]1C(O)=C2[C@@H]3[C@@H](C)[C@H](C)CC[C@]3(C)CC[C@@]2(C)[C@]2(C)CC[C@@H]3[C@](C)(CCC(=O)[C@@]3(C)CO)[C@@H]12
IC50 (HL-60 [1]): 5.1 µg/mL (≈ 10.5 µM) | IC50 (HepG2): 7.7 µg/mL (≈ 15.8 µM)

C[C@H]1[C@H](C)CC[C@]2(C(=O)O)CC[C@]3(C)C(=CC[C@@H]4[C@@]5(C)CC[C@H](O)C(C)(C)[C@@H]5CC[C@]43C)[C@H]12 [URSOLIC ACID]
IC50 (HL-60 [1]): 8.7 µg/mL (≈ 19 µM) | inhibition [2]: Active | inhibition [3]: Active | inhibition [4]: Active | Activity (HL-60 [5]): Active | inhibition [6]: Active | Activity (HL-60 [7]): inactive | Activity (HL-60 [8]): Active | inhibition [9]: Active | inhibition [10]: Active | IC50 (Ca9-22): 5.9 µg/mL (≈ 12.9 µM)
